According to ChEMBL document CHEMBL1687755, “PER-6, an extended-spectrum beta-lactamase from Aeromonas allosaccharophila” (Antimicrob Agents Chemother, 2010):
Values after ≈ are worked out from the molar mass of the structure shown.

Legend:
[1] = tested on: Aeromonas allosaccharophila; assay: Antimicrobial activity against Aeromonas allosaccharophila AL-1 expressing beta-lactamase PER6 by agar dilution method; format: functional
How it was run: (§1)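 The test organism was environmental isolate AL-1, recovered from Seine River water on MacConkey agar containing ceftazidime (2 μg/ml). It was identified by API 32GN and 16S rRNA gene sequencing. MICs were determined by agar dilution on Mueller-Hinton agar and interpreted by CLSI guidelines.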

Escherichia coli [2] = assay: Antimicrobial activity against Escherichia coli DH10B harboring recombinant Aeromonas allosaccharophila AL-1 beta-lactamase PER1 by agar dilution method; format: functional; details: K-12 DH10B
Escherichia coli [3] = assay: Antimicrobial activity against Escherichia coli DH10B harboring recombinant Aeromonas allosaccharophila AL-1 beta-lactamase PER2 by agar dilution method; format: functional; details: K-12 DH10B
Escherichia coli [4] = assay: Antimicrobial activity against Escherichia coli DH10B by agar dilution method; format: functional; details: K-12 DH10B
How it was run: (§2)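 MICs measured by agar dilution on Mueller-Hinton agar plates, the method used for imipenem and imipenem combined with clavulanate; other MICs were obtained by Etest. Results were interpreted according to CLSI guidelines. Test strains were E. coli DH10B recombinants carrying cloned PER-1, PER-2 or PER-6 β-lactamase genes.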

[5] = tested on: Aeromonas allosaccharophila; assay: Ratio of Kcat to Km for Aeromonas allosaccharophila AL-1 beta-lactamase PER2
[6] = tested on: Aeromonas allosaccharophila; assay: Antimicrobial activity against Aeromonas allosaccharophila AL-1 expressing beta-lactamase PER6 by agar dilution method in presence of 4 ug/ml of clavulanic acid; format: functional; how it was run: as §1
Escherichia coli [7] = assay: Antimicrobial activity against Escherichia coli DH10B harboring recombinant Aeromonas allosaccharophila AL-1 beta-lactamase PER6 by agar dilution method; format: functional; details: K-12 DH10B
Escherichia coli [8] = assay: Antimicrobial activity against Escherichia coli DH10B harboring recombinant Aeromonas allosaccharophila AL-1 beta-lactamase PER6 by agar dilution method in presence of 4 ug/ml of clavulanic acid; format: functional; details: K-12 DH10B
Escherichia coli [9] = assay: Antimicrobial activity against Escherichia coli DH10B harboring recombinant Aeromonas allosaccharophila AL-1 beta-lactamase PER1 by agar dilution method in presence of 4 ug/ml of clavulanic acid; format: functional; details: K-12 DH10B
Escherichia coli [10] = assay: Antimicrobial activity against Escherichia coli DH10B harboring recombinant Aeromonas allosaccharophila AL-1 beta-lactamase PER2 by agar dilution method in presence of 4 ug/ml of clavulanic acid; format: functional; details: K-12 DH10B
Escherichia coli [11] = assay: Antimicrobial activity against Escherichia coli DH10B by agar dilution method in presence of 4 ug/ml of clavulanic acid; format: functional; details: K-12 DH10B; how it was run: as §2

`C[C@@H](O)[C@H]1C(=O)N2C(C(=O)O)=C(S[C@@H]3CN[C@H](C(=O)N(C)C)C3)[C@H](C)[C@H]12` [MEROPENEM] showed an MIC [1] of 0.06 µg/mL (≈ 0.156 µM), an MIC (Escherichia coli [2]) of 0.03 µg/mL and an MIC (Escherichia coli [3]) of 0.03 µg/mL. For the same compound, the MIC (Escherichia coli [4]) was 0.06 µg/mL (≈ 0.156 µM).

With `CC1(C)S[C@@H]2[C@H](NC(=O)[C@H](N)c3ccccc3)C(=O)N2[C@H]1C(=O)O` the kcat/Km [5] was 330000 M⁻¹ s⁻¹.

In the case of `C[C@@H](O)[C@H]1C(=O)N2C(C(=O)O)=C(SCCNC=N)C[C@H]12` [IMIPENEM ANHYDROUS], the MIC [1] is reported as 1 µg/mL (≈ 3.34 µM), the MIC [6] is reported as 0.5 µg/mL and the kcat/Km [5] is reported as less than 10000 M⁻¹ s⁻¹.

In the case of `CC1(C)S[C@@H]2[C@H](NC(=O)[C@H](C(=O)O)c3ccsc3)C(=O)N2[C@H]1C(=O)O` [TICARCILLIN], the MIC [1] is reported as greater than 256 µg/mL, the MIC (Escherichia coli [7]) is reported as greater than 256 µg/mL and the MIC (Escherichia coli [2]) is reported as greater than 256 µg/mL. The MIC (Escherichia coli [3]) was greater than 256 µg/mL, the MIC (Escherichia coli [4]) was 4 µg/mL (≈ 10.4 µM) and the MIC [6] was 256 µg/mL. For the same compound, the MIC (Escherichia coli [8]) was 12 µg/mL, the MIC (Escherichia coli [9]) was 16 µg/mL and the MIC (Escherichia coli [10]) was 16 µg/mL. It also gave an MIC (Escherichia coli [11]) of 4 µg/mL.

Work on `CC(=O)OCC1=C(C(=O)O)N2C(=O)[C@@H](NC(=O)Cc3cccs3)[C@H]2SC1` [CEPHALOTHIN] yielded an MIC [1] of 16 µg/mL (≈ 40.4 µM), an MIC (Escherichia coli [7]) greater than 256 µg/mL and an MIC (Escherichia coli [2]) greater than 256 µg/mL. For the same compound, the MIC (Escherichia coli [3]) was greater than 256 µg/mL, the MIC (Escherichia coli [4]) was 2 µg/mL (≈ 5.04 µM) and the kcat/Km [5] was 670000 M⁻¹ s⁻¹.

`CO/N=C(\C(=O)N[C@@H]1C(=O)N2C(C(=O)O)=C(COC(C)=O)CS[C@H]12)c1csc(N)n1` [CEFOTAXIME] gave an MIC [1] of 2 µg/mL (≈ 4.39 µM), an MIC (Escherichia coli [7]) of 64 µg/mL and an MIC (Escherichia coli [2]) of 48 µg/mL. For the same compound, the MIC (Escherichia coli [3]) was 64 µg/mL, the MIC (Escherichia coli [4]) was 0.12 µg/mL (≈ 0.263 µM) and the kcat/Km [5] was 760000 M⁻¹ s⁻¹.

Work on `CC1(C)S[C@@H]2[C@H](NC(=O)[C@H](N)c3ccc(O)cc3)C(=O)N2[C@H]1C(=O)O` [AMOXICILLIN] yielded an MIC [1] greater than 256 µg/mL, an MIC (Escherichia coli [7]) greater than 256 µg/mL and an MIC (Escherichia coli [2]) greater than 256 µg/mL. For the same compound, the MIC (Escherichia coli [3]) was greater than 256 µg/mL, the MIC (Escherichia coli [4]) was 4 µg/mL (≈ 10.9 µM) and the MIC [6] was 12 µg/mL. It also gave an MIC (Escherichia coli [8]) of 4 µg/mL, an MIC (Escherichia coli [9]) of 4 µg/mL and an MIC (Escherichia coli [10]) of 6 µg/mL. It also gave an MIC (Escherichia coli [11]) of 4 µg/mL.

In the case of `CC1(C)S[C@@H]2[C@H](NC(=O)Cc3ccccc3)C(=O)N2[C@H]1C(=O)O`, the kcat/Km [5] is reported as 120000 M⁻¹ s⁻¹.
